Results published in ChEMBL document CHEMBL1124128, “Angiotensin-converting enzyme inhibitors. Mercaptan, carboxyalkyl dipeptide, and phosphinic acid inhibitors incorporating 4-substituted prolines” (J Med Chem, 1988).
Values joined by “and” are separate entries in the source; they are usually repeats but may differ in a detail not shown here. Identical values can stand only once.

Assays:
Rattus norvegicus [1] = test: % Inhibition of angiotensin-I induced pressor response in normotensive rats after intravenous dosing of 1.5 umol/kg; format: functional
How it was run: (§1)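 Conscious, unrestrained male Sprague–Dawley rats (225–275 g) with indwelling aortic and vena caval catheters, allowed at least 2 weeks of recovery. Aortic pressure recorded directly. Baseline pressor responses to AI (310 ng/kg iv) and AII (100 ng/kg iv) were taken first. Compound was given iv in 0.1 mL water or 5% NaHCO3, and responses were followed for up to 70 min. Maximum % inhibition is the mean of four animals per dose.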

Rattus norvegicus [2] = test: % Inhibition of angiotensin-I induced pressor response in normotensive rats after intravenous dosing of 0.5 umol/kg; format: functional; how it was run: as §1
[3] = molecular target: T1, Angiotensin-converting enzyme (Rattus norvegicus) (UniProt P47820); test: In vitro inhibition of rat Angiotensin I converting enzyme
T1 sequence (whole entry): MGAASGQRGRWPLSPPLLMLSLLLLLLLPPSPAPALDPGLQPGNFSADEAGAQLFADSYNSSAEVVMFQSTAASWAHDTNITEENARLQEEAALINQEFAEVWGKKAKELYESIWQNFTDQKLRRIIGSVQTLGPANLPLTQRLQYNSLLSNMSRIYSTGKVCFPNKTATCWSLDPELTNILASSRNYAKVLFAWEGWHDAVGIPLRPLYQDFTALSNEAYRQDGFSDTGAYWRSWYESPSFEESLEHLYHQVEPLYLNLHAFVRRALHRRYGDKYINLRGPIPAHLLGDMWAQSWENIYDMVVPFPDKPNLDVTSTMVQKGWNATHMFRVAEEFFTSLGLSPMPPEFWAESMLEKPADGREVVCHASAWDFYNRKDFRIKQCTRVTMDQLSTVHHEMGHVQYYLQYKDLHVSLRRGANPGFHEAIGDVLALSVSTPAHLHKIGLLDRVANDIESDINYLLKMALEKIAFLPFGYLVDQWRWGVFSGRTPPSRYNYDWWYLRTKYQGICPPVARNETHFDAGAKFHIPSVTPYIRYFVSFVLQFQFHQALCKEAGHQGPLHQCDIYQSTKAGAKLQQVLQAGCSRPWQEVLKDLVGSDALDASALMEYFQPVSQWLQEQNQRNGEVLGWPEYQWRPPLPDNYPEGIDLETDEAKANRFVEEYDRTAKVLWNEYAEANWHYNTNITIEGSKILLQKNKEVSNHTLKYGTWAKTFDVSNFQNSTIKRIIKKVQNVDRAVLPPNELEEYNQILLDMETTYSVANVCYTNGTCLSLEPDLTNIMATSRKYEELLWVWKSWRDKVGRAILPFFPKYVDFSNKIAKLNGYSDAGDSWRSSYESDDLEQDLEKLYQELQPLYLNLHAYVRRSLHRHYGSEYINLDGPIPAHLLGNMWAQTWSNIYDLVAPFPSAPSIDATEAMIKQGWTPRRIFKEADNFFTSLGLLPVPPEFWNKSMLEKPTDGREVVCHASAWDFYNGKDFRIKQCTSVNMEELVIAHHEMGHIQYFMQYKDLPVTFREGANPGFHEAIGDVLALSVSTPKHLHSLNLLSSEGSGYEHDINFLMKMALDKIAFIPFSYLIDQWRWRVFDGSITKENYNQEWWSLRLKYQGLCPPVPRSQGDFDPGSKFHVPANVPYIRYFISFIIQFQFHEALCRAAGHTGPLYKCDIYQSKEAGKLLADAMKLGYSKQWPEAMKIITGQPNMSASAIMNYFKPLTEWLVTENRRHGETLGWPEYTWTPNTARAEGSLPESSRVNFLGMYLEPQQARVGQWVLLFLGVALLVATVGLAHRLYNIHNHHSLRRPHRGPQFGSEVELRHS

Rattus norvegicus [4] = test: % Inhibition of angiotensin-I induced pressor response in normotensive rats after intravenous dosing of 0.15 umol/kg; format: functional; how it was run: as §1
Rattus norvegicus [5] = test: (§2) % Inhibition of angiotensin-I induced pressor response in normotensive rats after intravenous dosing of 5 umol/kg; format: functional; how it was run: as §1
Rattus norvegicus [6] = test: % Inhibition of angiotensin-I induced pressor response in normotensive rats after peroral dosing of 150 umol/kg; format: functional; settings: po
How it was run: (§3)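 Conscious, unrestrained catheterized male Sprague–Dawley rats (225–275 g) had direct aortic pressure recording. Baseline pressor responses were taken to AI (310 ng/kg iv) and AII (100 ng/kg iv). Compound was given orally in water, 5% NaHCO3 or 1% agar suspension. AI and AII responses were then tracked up to 280 min. Maximum % inhibition is the mean response of four animals per dose.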

Rattus norvegicus [7] = test: % Inhibition of angiotensin-I induced pressor response in normotensive rats after peroral dosing of 50 umol/kg; format: functional; settings: po; how it was run: as §3
[8] = molecular target: T2, Angiotensin-converting enzyme (Oryctolagus cuniculus, UniProt P12822); test: Inhibitory activity against rabbit lung angiotensin-1 converting enzyme
T2 sequence (P12822 whole entry): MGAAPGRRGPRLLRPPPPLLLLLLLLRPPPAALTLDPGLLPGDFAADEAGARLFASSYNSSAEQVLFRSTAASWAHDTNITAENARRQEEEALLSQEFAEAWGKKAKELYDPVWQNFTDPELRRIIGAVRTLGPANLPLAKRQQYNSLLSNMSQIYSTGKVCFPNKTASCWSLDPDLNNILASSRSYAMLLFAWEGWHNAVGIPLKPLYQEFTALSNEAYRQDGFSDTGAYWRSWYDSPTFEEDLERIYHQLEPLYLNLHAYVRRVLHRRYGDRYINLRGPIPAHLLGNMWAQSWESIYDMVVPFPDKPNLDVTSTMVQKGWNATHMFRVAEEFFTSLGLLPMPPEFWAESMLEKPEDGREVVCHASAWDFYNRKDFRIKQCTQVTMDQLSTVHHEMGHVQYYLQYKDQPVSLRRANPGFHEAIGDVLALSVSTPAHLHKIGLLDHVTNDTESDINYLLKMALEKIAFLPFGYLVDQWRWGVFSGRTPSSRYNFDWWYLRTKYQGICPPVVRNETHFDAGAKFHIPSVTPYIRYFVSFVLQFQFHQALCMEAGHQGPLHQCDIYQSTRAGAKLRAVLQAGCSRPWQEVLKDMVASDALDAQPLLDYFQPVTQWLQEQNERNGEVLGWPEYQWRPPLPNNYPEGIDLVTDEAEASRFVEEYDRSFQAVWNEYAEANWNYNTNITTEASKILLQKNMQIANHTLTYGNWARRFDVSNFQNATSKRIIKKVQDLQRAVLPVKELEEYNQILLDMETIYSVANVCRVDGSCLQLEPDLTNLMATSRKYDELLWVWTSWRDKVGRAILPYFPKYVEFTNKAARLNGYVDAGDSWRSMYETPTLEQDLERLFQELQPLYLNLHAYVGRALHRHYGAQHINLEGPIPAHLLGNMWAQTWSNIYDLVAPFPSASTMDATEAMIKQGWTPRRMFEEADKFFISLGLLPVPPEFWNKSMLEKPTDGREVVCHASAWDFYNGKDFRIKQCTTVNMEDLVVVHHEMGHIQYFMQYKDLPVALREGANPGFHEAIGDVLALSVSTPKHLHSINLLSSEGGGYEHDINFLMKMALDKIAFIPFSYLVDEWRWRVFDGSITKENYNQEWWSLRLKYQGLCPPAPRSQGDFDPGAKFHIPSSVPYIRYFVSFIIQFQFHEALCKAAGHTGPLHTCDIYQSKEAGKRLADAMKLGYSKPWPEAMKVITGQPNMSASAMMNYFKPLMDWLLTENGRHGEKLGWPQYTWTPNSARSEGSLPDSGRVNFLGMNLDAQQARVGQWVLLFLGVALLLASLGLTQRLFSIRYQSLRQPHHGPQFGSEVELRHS

Rattus norvegicus [9] = test: (§4) % Inhibition of angiotensin-I induced pressor response in normotensive rats after peroral dosing of 15 umol/kg; format: functional; settings: po; how it was run: as §3
Rattus norvegicus [10] = test: % Inhibition of angiotensin-I induced pressor response in normotensive rats after peroral dosing of 0.5 umol/kg; format: functional; settings: po; how it was run: as §3
Rattus norvegicus [11] = test: % Inhibition of angiotensin-I induced pressor response in normotensive rats after peroral dosing of 5 umol/kg; format: functional; settings: po; how it was run: as §3
Rattus norvegicus [12] = test: (§5) % Inhibition of angiotensin-I induced pressor response in normotensive rats after intravenous dosing of 0.05 umol/kg; format: functional
How it was run: (§6)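 Male Sprague–Dawley rats (225–275 g) fitted with indwelling abdominal aorta and vena cava catheters, recovered at least 2 weeks, then tested conscious and unrestrained. Aortic pressure was recorded directly. Pressor responses to AI (310 ng/kg iv) and AII (100 ng/kg iv) were taken before dosing. Compound was given iv in water or 5% NaHCO3, and responses were followed up to 70 min. Maximum % inhibition is the mean of four animals per dose.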

Rattus norvegicus [13] = test: % Inhibition of angiotensin-I induced pressor response in normotensive rats after peroral dosing of 1.5 umol/kg; format: functional; settings: po; how it was run: as §3
Rattus norvegicus [14] = test: as §2; format: functional; how it was run: as §6; remark: listed apart in the source
[15] = molecular target: T1, Angiotensin-converting enzyme (Rattus norvegicus); test: Evaluated for inhibition of Angiotensin I converting enzyme in rat; format: functional; settings: concentration not given here
Rattus norvegicus [16] = test: % Inhibition of angiotensin-I induced pressor response in normotensive rats after peroral dosing of 0.15 umol/kg; format: functional; settings: po; how it was run: as §3
Rattus norvegicus [17] = test: as §4; format: functional; settings: po; remark: listed apart in the source
How it was run: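 Catheterized conscious male Sprague–Dawley rats (225–275 g). Baseline pressor responses to AI (310 ng/kg iv) and AII (100 ng/kg iv) were taken. Compound was given orally in 0.75 mL water, 5% NaHCO3 or 1% agar suspension, and AI/AII responses were followed for up to 280 min. Maximum % inhibition is the mean of four animals per dose.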

Rattus norvegicus [18] = test: % Inhibition of angiotensin-I induced pressor response in normotensive rats after intravenous dosing of 0.015 umol/kg; format: functional; how it was run: as §6
Rattus norvegicus [19] = test: as §5; format: functional; how it was run: as §1; remark: listed apart in the source

SMILES	inhibition in vivo at 1.5 µmol/kg (Rattus norvegicus [1]) [%]	inhibition in vivo at 0.5 µmol/kg (Rattus norvegicus [2]) [%]	T50 [3]	inhibition in vivo at 0.15 µmol/kg (Rattus norvegicus [4]) [%]	inhibition in vivo at 5 µmol/kg (Rattus norvegicus [5]) [%]	inhibition in vivo at 5 µmol/kg (Rattus norvegicus [11]) [%]	inhibition in vivo at 0.05 µmol/kg (Rattus norvegicus [12]) [%]	also measured
O=C(O)[C@@H]1C[C@H](Sc2ccccc2)CN1C(=O)CP(=O)(O)CCCCc1ccccc1	65	34	20 nM	27	88			
O=C(O)[C@@H]1CCCN1C(=O)CP(=O)(O)CCCCc1ccccc1	86	56	180 nM		92			inhibition in vivo at 150 µmol/kg (Rattus norvegicus [6]): 75%; inhibition in vivo at 50 µmol/kg (Rattus norvegicus [7]): 47%; Ki [8]: 15 nM; inhibition in vivo at 15 µmol/kg (Rattus norvegicus [9]): 13%
C[C@H](CS)C(=O)N1CCC[C@H]1C(=O)O [CAPTOPRIL]	91	87		66		79	18	inhibition in vivo at 0.5 µmol/kg (Rattus norvegicus [10]): 42%; inhibition in vivo at 50 µmol/kg (Rattus norvegicus [7]): 93%; inhibition in vivo at 1.5 µmol/kg (Rattus norvegicus [13]): 61%; inhibition in vivo at 5 µmol/kg (Rattus norvegicus [14]): 93%; inhibition in vivo at 15 µmol/kg (Rattus norvegicus [9]): 78%
O=C(O)[C@@H]1C[C@H](C2CCCCC2)CN1C(=O)CP(=O)(O)CCCCc1ccccc1		84	7 nM	73		13	26	inhibition [15]: 72%
CCOC(=O)[C@H](CCc1ccccc1)N[C@@H](C)C(=O)N1CC2(C[C@H]1C(=O)O)SCCS2								inhibition in vivo at 0.5 µmol/kg (Rattus norvegicus [10]): 41%; inhibition in vivo at 1.5 µmol/kg (Rattus norvegicus [13]): 87%; inhibition in vivo at 0.15 µmol/kg (Rattus norvegicus [16]): 15%
O=C(O)[C@@H]1C[C@@H](C2CCCCC2)CN1C(=O)CP(=O)(O)CCCCc1ccccc1 [FOSINOPRILAT]		87	11 nM and 4 nM	68		28	21	Ki [8]: 1.5 nM; inhibition in vivo at 15 µmol/kg (Rattus norvegicus [17]): 71%
CO[C@@H]1C[C@@H](C(=O)O)N(C(=O)CP(=O)(O)CCCCc2ccccc2)C1		73	100 nM					inhibition in vivo at 0.015 µmol/kg (Rattus norvegicus [18]): 23%; inhibition in vivo at 0.05 µmol/kg (Rattus norvegicus [19]): 33%
O=C(O)[C@@H]1C[C@@H](Sc2ccccc2)CN1C(=O)CP(=O)(O)CCCCc1ccccc1	69	48	17 nM	19	78		20	
